Source: ChEMBL document CHEMBL3525900, “Pharmacokinetics, distribution, and metabolism of [14C]sunitinib in rats, monkeys, and humans” (Drug Metab Dispos, 2012)

Legend:
Format in all cases: ADME, organism-based
Rattus norvegicus = test: Apparent terminal half life as total radioactivity in male Sprague-Dawley rat plasma at 15 mg/kg, po administered as single dose by LC/MS/MS analysis; set-up: dose 15 mg/kg, dosed compound name [14C]Sunitinib, route oral; conditions: in vivo
Procedure, shortened: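 Single dose of [14C]sunitinib L-malate as free base, 50 µCi/kg. IV dose was 5 mg/kg by tail vein in 5 females. Oral dose was 15 mg/kg by gavage in 3 females and 3 males. Total radioactivity was by scintillation counting. […] Cmax was read from raw data, t½ by log-linear regression, AUC by linear trapezoidal rule.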

[1] = Drug recovery in urine of female Sprague-Dawley rat at 15 mg/kg, po administered as single dose during 0 to 72 hrs by liquid scintillation counting; set-up: dose 15 mg/kg, dosed compound name [14C]Sunitinib, route oral; conditions: in vivo
[2] = Drug recovery in feces of male Sprague-Dawley rat at 15 mg/kg, po administered as single dose during 0 to 72 hrs by liquid scintillation counting; set-up: dose 15 mg/kg, dosed compound name [14C]Sunitinib, route oral; conditions: in vivo
Blood = test: Drug concentration in male Lister Hooded pigmented rat blood assessed as radioactivity per gram of tissue at 20 mg/kg administered as single dose via gastric gavage measured after 24 hrs by autoradiographic analysis; set-up: dose 20 mg/kg, dosed compound name [14C]Sunitinib; conditions: in vivo, po
Harderian gland = test: Drug concentration in female albino rat harderian gland assessed as radioactivity per gram of tissue at 20 mg/kg administered as single dose via gastric gavage measured after 3 hrs by autoradiographic analysis; set-up: dose 20 mg/kg, dosed compound name [14C]Sunitinib; conditions: in vivo, po
Procedure, shortened: (§1)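 Sprague Dawley albino rats, ca 7-8 weeks old, dosed once by gastric gavage with [14C]sunitinib L-malate (15 mg freebase/kg, 100 µCi/kg). One male and one female killed by CO2 at 3, 6, 24, 72 and 168 h. Carcasses frozen in solid CO2/hexane, embedded and cut into 30 µm sagittal sections, then freeze-dried. Radioactivity quantified by whole-body autoradiography against standards by regression, background subtracted.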

Stomach [3] = test: Drug concentration in male Lister Hooded pigmented rat stomach assessed as radioactivity per gram of tissue at 20 mg/kg administered as single dose via gastric gavage measured after 24 hrs by autoradiographic analysis; set-up: dose 20 mg/kg, dosed compound name [14C]Sunitinib; conditions: in vivo, po
[4] = Drug concentration in male Lister Hooded pigmented rat salivary gland assessed as radioactivity per gram of tissue at 20 mg/kg administered as single dose via gastric gavage measured after 24 hrs by autoradiographic analysis; set-up: dose 20 mg/kg, dosed compound name [14C]Sunitinib; conditions: in vivo, po
Zone of skin [5] = test: Drug concentration in male albino rat abdomen skin assessed as radioactivity per gram of tissue at 20 mg/kg administered as single dose via gastric gavage measured after 6 hrs by autoradiographic analysis; set-up: dose 20 mg/kg, dosed compound name [14C]Sunitinib; conditions: in vivo, po
[6] = Drug concentration in male albino rat skeletal muscle assessed as radioactivity per gram of tissue at 20 mg/kg administered as single dose via gastric gavage measured after 3 hrs by autoradiographic analysis; set-up: dose 20 mg/kg, dosed compound name [14C]Sunitinib; conditions: in vivo, po
[7] = Drug concentration in male Lister Hooded pigmented rat preputial gland assessed as radioactivity per gram of tissue at 20 mg/kg administered as single dose via gastric gavage measured after 168 hrs by autoradiographic analysis; set-up: dose 20 mg/kg, dosed compound name [14C]Sunitinib; conditions: in vivo, po
Stomach [8] = test: Drug concentration in male Lister Hooded pigmented rat stomach assessed as radioactivity per gram of tissue at 20 mg/kg administered as single dose via gastric gavage measured after 168 hrs by autoradiographic analysis; set-up: dose 20 mg/kg, dosed compound name [14C]Sunitinib; conditions: in vivo, po
Zone of skin [9] = test: Drug concentration in female albino rat abdomen skin assessed as radioactivity per gram of tissue at 20 mg/kg administered as single dose via gastric gavage measured after 3 hrs by autoradiographic analysis; set-up: dose 20 mg/kg, dosed compound name [14C]Sunitinib; conditions: in vivo, po
Procedure, shortened: (§2)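 Sprague Dawley (albino) rats, ca 7-8 weeks old, received a single gastric-gavage dose of [14C]sunitinib L-malate at 20 mg/kg (15 mg freebase/kg, 100 µCi/kg). One animal per sex killed by CO2 at 3, 6, 24, 72 and 168 h, then frozen in CO2/hexane. 30 µm sagittal sections were cut and freeze-dried. Radioactivity per gram quantified by whole-body autoradiography using regression against standards. LOQ 0.04–0.06 µg freebase equiv/g.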

[10] = Drug concentration in female albino rat uveal tract assessed as radioactivity per gram of tissue at 20 mg/kg administered as single dose via gastric gavage measured after 3 hrs by autoradiographic analysis; set-up: dose 20 mg/kg, dosed compound name [14C]Sunitinib; conditions: in vivo, po
[11] = Drug concentration in female albino rat bone marrow assessed as radioactivity per gram of tissue at 20 mg/kg administered as single dose via gastric gavage measured after 6 hrs by autoradiographic analysis; set-up: dose 20 mg/kg, dosed compound name [14C]Sunitinib; conditions: in vivo, po; procedure, shortened: as §2
Adrenal [12] = test: Drug concentration in female albino rat adrenal assessed as radioactivity per gram of tissue at 20 mg/kg administered as single dose via gastric gavage measured after 3 hrs by autoradiographic analysis; set-up: dose 20 mg/kg, dosed compound name [14C]Sunitinib; conditions: in vivo, po; procedure, shortened: as §2
[13] = Drug concentration in female Lister Hooded pigmented rat bone marrow assessed as radioactivity per gram of tissue at 20 mg/kg administered as single dose via gastric gavage measured after 24 hrs by autoradiographic analysis; set-up: dose 20 mg/kg, dosed compound name [14C]Sunitinib; conditions: in vivo, po
Procedure, shortened: (§3)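 Lister Hooded (pigmented) rats, ca 7-8 weeks old, acclimated 7 days, given [14C]sunitinib L-malate by gastric gavage at 20 mg/kg (15 mg freebase/kg, 100 µCi/kg). One male and one female killed by CO2 at 24, 72, 168 and 336 h. Carcasses frozen in solid CO2/hexane and embedded in frozen cellulose. 30 µm sagittal cryosections were freeze-dried. Tissue radioactivity measured by quantitative whole-body autoradiography against calibration standards, with background subtracted.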

Spleen = test: Drug concentration in male albino rat spleen assessed as radioactivity per gram of tissue at 20 mg/kg administered as single dose via gastric gavage measured after 3 hrs by autoradiographic analysis; set-up: dose 20 mg/kg, dosed compound name [14C]Sunitinib; conditions: in vivo, po
Stomach [14] = test: Drug concentration in male albino rat stomach assessed as radioactivity per gram of tissue at 20 mg/kg administered as single dose via gastric gavage measured after 3 hrs by autoradiographic analysis; set-up: dose 20 mg/kg, dosed compound name [14C]Sunitinib; conditions: in vivo, po
[15] = Drug concentration in male albino rat preputial gland assessed as radioactivity per gram of tissue at 20 mg/kg administered as single dose via gastric gavage measured after 24 hrs by autoradiographic analysis; set-up: dose 20 mg/kg, dosed compound name [14C]Sunitinib; conditions: in vivo, po
[16] = Drug concentration in male albino rat uveal tract assessed as radioactivity per gram of tissue at 20 mg/kg administered as single dose via gastric gavage measured after 24 hrs by autoradiographic analysis; set-up: dose 20 mg/kg, dosed compound name [14C]Sunitinib; conditions: in vivo, po
[17] = Drug concentration in female albino rat lachrymal gland assessed as radioactivity per gram of tissue at 20 mg/kg administered as single dose via gastric gavage measured after 72 hrs by autoradiographic analysis; set-up: dose 20 mg/kg, dosed compound name [14C]Sunitinib; conditions: in vivo, po; procedure, shortened: as §1
[18] = Drug concentration in male albino rat thyroid gland assessed as radioactivity per gram of tissue at 20 mg/kg administered as single dose via gastric gavage measured after 6 hrs by autoradiographic analysis; set-up: dose 20 mg/kg, dosed compound name [14C]Sunitinib; conditions: in vivo, po
Adrenal [19] = test: Drug concentration in male albino rat adrenal assessed as radioactivity per gram of tissue at 20 mg/kg administered as single dose via gastric gavage measured after 24 hrs by autoradiographic analysis; set-up: dose 20 mg/kg, dosed compound name [14C]Sunitinib; conditions: in vivo, po
Zone of skin [20] = test: Drug concentration in female Lister Hooded pigmented rat abdomen skin assessed as radioactivity per gram of tissue at 20 mg/kg administered as single dose via gastric gavage measured after 24 hrs by autoradiographic analysis; set-up: dose 20 mg/kg, dosed compound name [14C]Sunitinib; conditions: in vivo, po
Procedure, shortened: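 Pigmented Lister Hooded rats, 7-8 weeks old, received [14C]sunitinib L-malate by gavage at 20 mg/kg (15 mg freebase/kg, 100 µCi/kg). One rat per sex was killed by CO2 at each of 24, 72, 168 and 336 h. Carcasses were frozen in solid CO2/hexane and cut into 30 µm sagittal sections, then freeze-dried. Tissue radioactivity was quantified by whole-body autoradiography calibrated against standards by regression (LOQ 0.04–0.06 µg eq/g).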

Adrenal [21] = test: Drug concentration in female Lister Hooded pigmented rat adrenal assessed as radioactivity per gram of tissue at 20 mg/kg administered as single dose via gastric gavage measured after 72 hrs by autoradiographic analysis; set-up: dose 20 mg/kg, dosed compound name [14C]Sunitinib; conditions: in vivo, po; procedure, shortened: as §3
[22] = Drug concentration in female Lister Hooded pigmented rat uveal tract assessed as radioactivity per gram of tissue at 20 mg/kg administered as single dose via gastric gavage measured after 168 hrs by autoradiographic analysis; set-up: dose 20 mg/kg, dosed compound name [14C]Sunitinib; conditions: in vivo, po; procedure, shortened: as §3

Question: What does the source list for `CCN(CC)CCNC(=O)c1c(C)[nH]c(/[14CH]=C2\C(=O)Nc3ccc(F)cc32)c1C.O=C(O)C[C@H](O)C(=O)O`?
Answer: t1/2 lambda z (Rattus norvegicus): 9 h; Radiolabel recovery [1]: 9.3%; Radiolabel recovery [2]: 75.2%; Radiolabel recovery (Blood): 0.16 ugequiv; Radiolabel recovery (Harderian gland): 17.26 ugequiv; Radiolabel recovery (Stomach [3]): 0.67 ugequiv; Radiolabel recovery [4]: 3.52 ugequiv; Radiolabel recovery (Zone of skin [5]): 3.45 ugequiv; Radiolabel recovery [6]: 2.92 ugequiv; Radiolabel recovery [7]: 0.06 ugequiv; Radiolabel recovery (Stomach [8]): 0.06 ugequiv; Radiolabel recovery (Zone of skin [9]): 3.16 ugequiv; Radiolabel recovery [10]: 5.07 ugequiv; Radiolabel recovery [11]: 7.51 ugequiv; Radiolabel recovery (Adrenal [12]): 29.98 ugequiv; Radiolabel recovery [13]: 0.74 ugequiv; Radiolabel recovery (Spleen): 20.52 ugequiv; Radiolabel recovery (Stomach [14]): 10.15 ugequiv; Radiolabel recovery [15]: 13.66 ugequiv; Radiolabel recovery [16]: 0.13 ugequiv; Radiolabel recovery [17]: 0.25 ugequiv; Radiolabel recovery [18]: 18.76 ugequiv; Radiolabel recovery (Adrenal [19]): 4.11 ugequiv; Radiolabel recovery (Zone of skin [20]): 3.23 ugequiv; Radiolabel recovery (Adrenal [21]): 1.57 ugequiv; Radiolabel recovery [22]: 276.19 ugequiv
